Calls of active or inactive are those of the source. No cut-off for these calls is given here.
Experiments:
[1] = tested on: 184B5; assay: Antiproliferative activity against human 184B5 cells after 48 hrs by SRB assay; format: cell-based; conditions: 184B5, 48 h
Method in brief: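 SRB assay: 5,000-10,000 cells/well plated, 24 h at 37 °C/5% CO2 before drug; seven concentrations from 100 μM down (two- to ten-fold serial dilutions, DMSO ≤0.1% final) for 48 h; TCA fixation (10% final, 60 min, 4 °C), 0.4% SRB in 1% acetic acid, solubilized in 10 mM Tris base, absorbance 515-564 nm; growth = (Ti−Tz)/(C−Tz)×100; IC50 from sigmoidal variable-slope fit; triplicates, ≥2 independent experiments.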

[2] = tested on: MCF7; assay: Potency index, ratio of cisplatin IC50 to compound IC50 for antiproliferative activity against human MCF7 cells; format: functional
[3] = tested on: NCI-H1975; assay: Antiproliferative activity against human NCI-H1975 cells assessed as compound concentration required to show complete inhibition of cell viability up to 96 hrs by SRB assay; format: functional
[4] = Selectivity index, ratio of compound concentration for cell killing activity in human 184B5 cells to compound concentration for cell killing activity in human PC3 cells; format: toxicity, cell-based; conditions: 184B5 cells versus PC3 cells, read-out: Selectivity Index
[5] = tested on: MCF7; assay: Antiproliferative activity against human MCF7 cells assessed as compound concentration required to show complete inhibition of cell viability up to 96 hrs by SRB assay; format: functional
[6] = tested on: MCF7; assay: Cell cycle arrest in human MCF7 cells assessed as DNA content at 2 uM after 6 hrs by BrdU incorporation assay (reference value: 31.6%); format: functional
[7] = tested on: MCF7; assay: Cell cycle arrest in human MCF7 cells assessed as DNA content at 2 uM after 24 hrs by BrdU incorporation assay (reference value: 32.9%); format: functional
[8] = tested on: 184B5; assay: Antiproliferative activity against human 184B5 cells assessed as compound concentration required to show complete inhibition of cell viability up to 96 hrs by SRB assay; format: cell-based; conditions: 184b5, 96 h
[9] = target: Serine/threonine-protein kinase mTOR (Homo sapiens) (UniProt P42345); assay: Inhibition of mTOR pathway in human MCF7 cells assessed as reduction in S6K phosphorylation at Thr389 residue at 2 uM after 24 hrs by Western blot method; format: cell-based
[10] = tested on: MCF7; assay: Inhibition of DNA replication in human MCF7 cells assessed as EdU incorporation at 2 uM pretreated for 48 hrs followed by EdU addition at final 45 mins of 48 hrs incubation time (reference value: 45 to 63%); format: functional; parameters: scale not given: the % may be the effect or the level left
[11] = tested on: MCF-10A; assay: Antiproliferative activity against human MCF10A cells at 1 to 2 uM up to 96 hrs by SRB assay; format: cell-based
[12] = Selectivity index, ratio of compound concentration for cell killing activity in human MCF10A cells to compound concentration for cell killing activity in human NCI-H1975 cells; format: toxicity, cell-based; conditions: MCF10A cells versus NCI-H1975 cells, read-out: Selectivity Index
[13] = tested on: MDA-MB-453; assay: Antiproliferative activity against human MDA-MB-453 cells assessed as compound concentration required to show complete inhibition of cell viability up to 96 hrs by SRB assay; format: functional
[14] = Selectivity index, ratio of compound concentration for cell killing activity in human MCF10A cells to compound concentration for cell killing activity in human BT20 cells; format: toxicity, cell-based; conditions: MCF10A cells versus BT20 cells, read-out: Selectivity Index
[15] = Selectivity index, ratio of compound concentration for cell killing activity in human 184B5 cells to compound concentration for cell killing activity in human BT474 cells; format: toxicity, cell-based; conditions: 184B5 cells versus BT474 cells, read-out: Selectivity Index
[16] = tested on: MCF7; assay: Cell cycle arrest in human MCF7 cells assessed as DNA content at 2 uM after 12 hrs by BrdU incorporation assay (reference value: 20.7%); format: functional
[17] = Selectivity index, ratio of compound concentration for cell killing activity in human MCF10A cells to compound concentration for cell killing activity in human CAMA1 cells; format: toxicity, cell-based; conditions: MCF10A cells versus CAMA1 cells, read-out: Selectivity Index
[18] = Selectivity index, ratio of compound concentration for cell killing activity in human 184B5 cells to compound concentration for cell killing activity in human MDA-MB-453 cells; format: toxicity, cell-based; conditions: 184B5 cells versus MDA-MB-453 cells, read-out: Selectivity Index
[19] = tested on: CAMA-1; assay: Antiproliferative activity against human CAMA1 cells assessed as compound concentration required to show complete inhibition of cell viability up to 96 hrs by SRB assay; format: functional
[20] = Selectivity index, ratio of compound concentration for cell killing activity in human 184B5 cells to compound concentration for cell killing activity in human LNCAP cells; format: toxicity, cell-based; conditions: 184B5 cells versus LNCAP cells, read-out: Selectivity Index
[21] = target: Serine/threonine-protein kinase mTOR (Homo sapiens) (UniProt P42345); assay: Inhibition of mTOR pathway in human MCF7 cells assessed as reduction in S6K phosphorylation at Ser371 residue at 2 uM after 6 to 24 hrs by Western blot method; format: cell-based
[22] = tested on: MCF-10A; assay: Antiproliferative activity against human MCF10A cells assessed as compound concentration required to show complete inhibition of cell viability up to 96 hrs by SRB assay; format: cell-based
[23] = tested on: MCF7; assay: Downregulation of Cyclin-B protein expression in human MCF7 cells at 2 uM after 24 to 72 hrs by Western blot method; format: functional, cell-based
[24] = tested on: LNCaP; assay: Antiproliferative activity against human LNCAP cells assessed as compound concentration required to show complete inhibition of cell viability up to 96 hrs by SRB assay; format: functional
[25] = Selectivity index, ratio of compound concentration for cell killing activity in human MCF10A cells to compound concentration for cell killing activity in human A549 cells; format: toxicity, cell-based; conditions: MCF10A cells versus A549 cells, read-out: Selectivity Index
[26] = Selectivity index, ratio of compound concentration for cell killing activity in human 184B5 cells to compound concentration for cell killing activity in human MDA-MB-468 cells; format: toxicity, cell-based; conditions: 184B5 cells versus MDA-MB-468 cells, read-out: Selectivity Index
[27] = target: Serine/threonine-protein kinase Chk2 (Homo sapiens) (UniProt O96017); assay: Induction of CHK2 phosphorylation at T68 residue in human MCF7 cells at 2 uM after 12 to 48 hrs by Western blot method; format: cell-based
Chain of Serine/threonine-protein kinase Chk2 (Homo sapiens) (O96017 whole entry): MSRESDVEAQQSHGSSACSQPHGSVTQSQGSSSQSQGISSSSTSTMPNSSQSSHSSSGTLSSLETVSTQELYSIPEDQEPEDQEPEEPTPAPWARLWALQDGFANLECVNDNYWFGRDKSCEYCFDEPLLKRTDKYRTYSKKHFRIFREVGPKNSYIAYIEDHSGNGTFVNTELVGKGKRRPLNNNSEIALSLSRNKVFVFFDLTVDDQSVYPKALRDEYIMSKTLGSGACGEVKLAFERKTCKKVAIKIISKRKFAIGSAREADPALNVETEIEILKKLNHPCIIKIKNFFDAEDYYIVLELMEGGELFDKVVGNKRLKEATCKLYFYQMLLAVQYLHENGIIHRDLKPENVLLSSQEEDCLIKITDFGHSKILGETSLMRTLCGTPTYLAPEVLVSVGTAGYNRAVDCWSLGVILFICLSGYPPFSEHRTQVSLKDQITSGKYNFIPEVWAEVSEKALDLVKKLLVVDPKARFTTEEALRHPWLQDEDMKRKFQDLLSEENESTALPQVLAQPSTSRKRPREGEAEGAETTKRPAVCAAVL

[28] = Selectivity index, ratio of compound concentration for cell killing activity in human 184B5 cells to compound concentration for cell killing activity in human SK-BR-3 cells; format: toxicity, cell-based; conditions: 184B5 cells versus SK-BR-3 cells, read-out: Selectivity Index
[29] = tested on: MDA-MB-231; assay: Cell cycle arrest in human MDA-MB-231 cells assessed as accumulation at S phase at 2 uM after 48 hrs by propidium iodide staining based flow cytometry; format: functional
Method in brief: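 MCF7, MDA-MB231 and non-cancer 184B5 breast cells exposed to 2 μM for 48 h, then cell-cycle analysis by flow cytometry; duplicates, repeated three times.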

[30] = tested on: MCF7; assay: Upregulation of Cyclin-E protein expression in human MCF7 cells at 2 uM after 12 to 24 hrs by Western blot method; format: functional, cell-based

## COc1ccc2nc3cc(Cl)ccc3c(NCCCN3C(=O)CCSC3c3cccs3)c2c1 (stereo not given)
[1]
  IC50: 4.96 µM
[2]
  Ratio IC50: 37.3
[3]
  Activity: 2 µM
[4]
  selectivity ratio: 3 to 6
[5]
  Activity: 1 µM
[6]
  Activity: 3.7%
[7]
  Activity: 0.7%
[8]
  Activity: 6 µM
[9]
  inhibition: Active
[10]
  Activity: 5%
[11]
  Activity: Non-Toxic
[12]
  selectivity ratio: 3 to 6
[13]
  Activity: 2 µM
[14]
  selectivity ratio: 3 to 6
[15]
  selectivity ratio: 3 to 6
[16]
  Activity: 8.7%
[17]
  selectivity ratio: 3 to 6
[18]
  selectivity ratio: 3 to 6
[19]
  Activity: 2 µM
[20]
  selectivity ratio: 3 to 6
[21]
  inhibition: inactive
[22]
  Activity: > 6 µM
[23]
  Activity: Active
[24]
  Activity: 2 µM
[25]
  selectivity ratio: 3 to 6
[26]
  selectivity ratio: 3 to 6
[27]
  Activity: inactive
[28]
  selectivity ratio: 3 to 6
[29]
  Activity: Active
[30]
  Activity: Active

Source: ChEMBL document CHEMBL4138245, “Design and synthesis of novel quinacrine-[1,3]-thiazinan-4-one hybrids for their anti-breast cancer activity” (Eur J Med Chem, 2018)
